# Screens (PubChem BioAssay)
# Rows were chosen to be rich in hits. Some 1.8% of all compounds tested hit in one or more screens of this group.
# CHRM5 PAM – human M5 muscarinic receptor positive allosteric modulators, primary screen, CHO-K1 cells, Fluo-8 calcium fluorescence; Muscarinic acetylcholine receptor M5 (Homo sapiens), P08912; CHO-K1 hM5, ACh EC20 PAM; 0% = ACh EC20, 100% = ACh EC100; activation, % at 3 µM; 360,000 compounds, 0.3% hits; AID 624038, 2012;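 active = activation above the run cutoff, the mean activation of all test compounds plus 3 SD, cut at about 18% in these data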
# Target sequence (P08912 whole entry, looked up): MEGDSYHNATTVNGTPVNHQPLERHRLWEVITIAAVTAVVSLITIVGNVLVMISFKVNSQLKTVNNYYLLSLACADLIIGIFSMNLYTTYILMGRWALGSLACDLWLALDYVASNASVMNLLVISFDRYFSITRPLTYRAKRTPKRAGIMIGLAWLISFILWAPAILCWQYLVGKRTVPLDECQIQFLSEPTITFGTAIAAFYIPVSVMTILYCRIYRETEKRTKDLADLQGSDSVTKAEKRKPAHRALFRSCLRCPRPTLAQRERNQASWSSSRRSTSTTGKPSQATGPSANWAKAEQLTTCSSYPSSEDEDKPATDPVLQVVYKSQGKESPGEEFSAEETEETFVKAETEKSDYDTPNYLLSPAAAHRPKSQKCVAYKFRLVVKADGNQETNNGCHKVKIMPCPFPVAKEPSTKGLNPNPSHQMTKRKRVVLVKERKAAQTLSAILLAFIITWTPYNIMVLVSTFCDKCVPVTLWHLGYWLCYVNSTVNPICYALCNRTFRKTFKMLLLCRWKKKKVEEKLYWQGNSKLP
#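 System: CHO-K1 hM5 cells. Reagent: acetylcholine, EC20 level. Compound dosing: single dose, 3 µM nominal final test concentration. Timing: Post-acetylcholine fluorescence recording 140 s. Detection: Fluo-8 calcium fluorescence. Read-out: % activation, ACh-normalized. Benchmarks: ACh EC20 and EC100 wells. Repeats: singlicate, one well per test compound.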
# CHRM4 PAM – human M4 muscarinic receptor positive allosteric modulators, primary screen, CHO-K1 cells, Fluo-8 calcium fluorescence; Muscarinic acetylcholine receptor M4 (Homo sapiens), P08173; CHO-K1 hM4/Gqi5, ACh EC20; 0% = ACh EC20, 100% = maximal ACh; activation, % at 3 µM; 360,000 compounds, 0.4% hits;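 active = activation above its plate's cutoff, the mean activation of sample wells plus 3 SD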
# CHRM4 agonist – human M4 muscarinic receptor agonists, primary screen, CHO-K1 cells, Fluo-8 calcium fluorescence | CHO-K1 hM4/Gqi5; vehicle 0%, full acetylcholine response 100% | 360,000 compounds, 0.14% hits | activation, % at 3 µM;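 active = activation above the run mean over all test wells plus 3 SD, cut at about 32% in these data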;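 also: peak over basal fluorescence ratio per well then scaled between controls; 0% = DMSO wells and 100% = acetylcholine at EC100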
# M4 antag – human M4 muscarinic receptor antagonists, primary screen, CHO cells, Fluo-8 calcium fluorescence | 360,000 compounds, 0.73% hits | CHO-hM4 cells, ACh EC80 | AID 624125, 2012 | inhibition, % at 3 µM;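 active = inhibition above its plate's cutoff, the mean inhibition of sample wells plus 3 SD, cut at about 27% in these data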;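 also: 0% = acetylcholine EC80 with DMSO and 100% = DMSO without agonist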
# CHRM5 antagonist – human M5 muscarinic receptor antagonists, primary screen, CHO cells, Fluo-8 calcium fluorescence | Muscarinic acetylcholine receptor M5 (Homo sapiens), P08912 | 360,000 compounds, 0.59% hits | inhibition, % at 3 µM | CHO-hM5 cells, ACh EC80;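 active = inhibition above a per-plate cutoff, the mean of that plate's test compounds plus 3 SD, cut at about 27% in these data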;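 also: 0% = acetylcholine EC80 with DMSO and 100% = DMSO without agonist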
# CHRM5 agonist – human M5 muscarinic receptor agonists, primary screen, CHO-K1 cells, Fluo-8 calcium fluorescence | 360,000 compounds, 0.19% hits | Muscarinic acetylcholine receptor M5 (Homo sapiens), P08912 | activation, % at 3 µM | CHO-K1 hM5 cells; 0% DMSO wells, 100% maximal acetylcholine response;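 active = activation above the run's mean over test compounds plus 3 SD, cut at about 23% in these data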;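 also: signal is peak over basal fluorescence ratio across the kinetic read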
# Active calls of the source: *.
SMILES,CHRM5 PAM,CHRM4 PAM,CHRM4 agonist,M4 antag,CHRM5 antagonist,CHRM5 agonist
Nc1ncnc2c1ncn2[C@@H]1O[C@H](C(=O)Nc2ccc(Oc3ccccc3)nc2)[C@@H](O)[C@H]1O,9,0,0,-2,7,4
Cc1sc2ncnc(N3CCC(C(=O)Nc4ccc(S(N)(=O)=O)cc4)CC3)c2c1C,3,18,79*,67*,6,1
O=C(Nc1ccccc1)Nc1cc(OCC(F)(F)F)cc(OCC(F)(F)F)c1,-18,-16,12,10,47*,1
CCOC(=O)C1CCCN(C(=S)Nc2ccc(OC)cc2)C1 (stereo not drawn),-18,-10,7,11,7,34*
CC1(C)N=C(N)N=C(N)N1c1ccc(Oc2ccc(Cl)cc2)c(Cl)c1,-21,-11,0,5,33*,-11
S=c1[nH]ncn1-c1ccccn1,6,25*,0,5,-4,-3
Cn1c(=O)[nH]c(=O)c2c1nc(N1CCCCC1)n2CC(O)COc1ccc([N+](=O)[O-])cc1 (stereo not drawn),-2,-7,12,-1,-2,4
Cc1ccc(S(=O)(=O)N(C)C[C@H]2OCc3cnnn3CCCC(=O)N([C@@H](C)CO)C[C@H]2C)cc1,4,-2,0,-11,-11,0
Cc1cc(C)n2c(Nc3ccc4c(c3)OCCO4)c(CC(C)C)nc2n1,13,10,-4,-15,-7,3
COc1ccc(CC(=O)NC2CC(C)(C)NC(C)(C)C2)cc1OC,-3,-4,0,8,8,2
CCN(CC)S(=O)(=O)c1cccc(NC(=O)/C=C/c2ccc([N+](=O)[O-])cc2)c1,-10,-16,10,2,3,3
C#Cc1ccc(NC(=O)C2(C)CCN2C(=O)c2cc(C)n(C)n2)cc1 (stereo not drawn),-1,-4,6,-1,-8,2
COc1ccc(N2C(=O)CSC23C(=O)N2CCCc4cccc3c42)cc1 (stereo not drawn),-18,-28,1,75*,52*,-6
COc1cc(C#Cc2c(-c3cncn3C)n(C)c3ccc(-c4cnc(N5CCOCC5)nc4)cc23)cc(OC)c1,-3,21,2,-4,6,2
CCC(C)(C)NC(=O)CN(C(=O)CNS(=O)(=O)c1ccc(F)cc1)c1ccc2c(c1)OCCO2,2,-5,3,-6,13,-2
CCOc1cc2c3c(c1)C1(OCCO1)C(=O)N3C(C)(C)CC2C (stereo not drawn),0,2,-2,0,-4,-7
COc1cccc(N2CCN(C(=O)c3oc4ccccc4c3NC(=O)Cc3ccc(OC)c(OC)c3)CC2)c1,-1,-6,6,-1,-2,-3
CCN1/C(=C/c2ccc3ccccc3[n+]2CCCS(=O)(=O)[O-])C=Cc2cc(C)ccc21,-6,-1,0,3,14,-2
COc1cccc(N2CCN(C(=O)c3cccn4c(=O)c5c(C)c(C)sc5nc34)CC2)c1,19*,3,2,2,-15,8
Cn1c(=O)[nH]c(=O)c2c1nc([N+](=O)[O-])n2Cc1ccccc1,4,41*,1,-24,2,7
c1ccc(C(Cc2nc(-c3ccncc3)no2)c2ccccc2)cc1,-16,-11,1,18,31*,0
CCN(CCO)C(=O)C(c1ccccc1)c1ccccc1,5,11,0,4,-6,-3
Cc1ccc(NS(=O)(=O)c2cc([N+](=O)[O-])ccc2NNC(=S)Nc2cc(C)ccc2C)c(C)c1,-19,-11,4,13,37*,0
COCCCNC(=O)c1cn(Cc2c(F)cccc2Cl)nn1,30*,4,0,2,-14,0
Nc1cc(=O)[nH]c(SCc2ccc(Cl)cc2Cl)n1,-14,-5,12,9,30*,11
SMILES,CHRM5 PAM,CHRM4 PAM,CHRM4 agonist,M4 antag,CHRM5 antagonist,CHRM5 agonist
Cc1ccc(S(=O)(=O)NCCSc2nnnn2-c2ccc(C(N)=O)cc2)cc1,-11,-1,2,-12,4,0
Clc1ccccc1-c1cc2nc(NCc3ccco3)ccn2n1,-2,4,2,0,6,1
COc1ccc(S(=O)(=O)NC2CC(C)(C)NC(C)(C)C2)cc1,-2,4,1,-2,7,-6
Cc1ccc(C)c(NC(=O)C(NCC(C)(C)N2CCOCC2)c2ccccc2)c1 (stereo not drawn),-35,-26,1,76*,13,-17
CC(C)(C)C(=O)N1CCN(c2ccc3c(c2)C2CC3CCN2C(=O)OCc2ccccc2)CC1 (stereo not drawn),3,3,1,-2,-5,2
CC(NC(=O)Nc1ccc(Cl)c(Cl)c1)C(c1ccccc1)N1CCOCC1 (stereo not drawn),-16,-7,73*,6,31*,18
CN(c1ccccc1)S(=O)(=O)c1cccc(NS(=O)(=O)c2cccc(C(=O)O)c2)c1,23*,8,-2,-7,-9,4
CN(CC1CCCO1)S(=O)(=O)c1ccc(C(=O)Nc2nnc(-c3ccccc3)o2)cc1 (stereo not drawn),9,11,0,-21,-9,-4
CCN1/C(=C2\C(=O)N(c3ccccc3)N=C2C)C=Cc2cc(C)ccc21,-18,-9,14,5,12,39*
CCOC(=O)C1CCN(C2CCN(Cc3nc(-c4ccccc4)no3)CC2)CC1,-7,-11,4,0,9,-5
CCCCNc1c(-c2ccc(Sc3ccc(OC)cc3)cc2)nc2cc(C)ccn12,-13,-13,4,44*,11,-5
CCN1C(=O)[C@H]2[C@@H](c3ccc(C(F)(F)F)cc3)N[C@]3(CCCN(Cc4ccc(C)cc4)C3=O)[C@H]2C1=O,0,8,0,-5,1,-2
Cc1c(NC(=O)CSc2nc3ccccc3c(=O)n2C(C)C)c(=O)n(-c2ccccc2)n1C,2,2,1,1,2,0
Cc1cccc(NC(=O)CNC(=O)COc2cccnc2[N+](=O)[O-])c1C,0,1,-1,-19,1,0
COc1ccccc1C(CNC(=O)c1cccc(S(=O)(=O)Nc2ccc(C)cc2)c1)N1CCCC1 (stereo not drawn),-33,-9,2,19,28*,-10
O=C(CCCC(=O)N1CCCC1)N1CCCC1,3,6,0,-12,-6,-4
COc1ccc(OC)c(C2CC(=O)N3CN(c4ccccc4F)CSC3=C2C#N)c1 (stereo not drawn),22*,3,0,-10,-13,-1
Clc1ccc(C[n+]2csc3ccccc32)cc1,15,-8,0,9,9,18
Cc1c(C(=O)N2CCCC(C)(C(=O)NS(=O)(=O)C3CC3)C2)oc2ccccc12 (stereo not drawn),-5,7,-1,-6,5,-1
CN(CC(=O)Nc1ccc(C#N)cc1)Cc1ccc(Cl)cc1Cl,-23,-21,2,17,27*,-6
